In brackets after ≈: the same amount, converted by molar mass.
Assays:
[1] = Inhibition of rat intestinal alpha-glucosidase using p-nitrophenyl-alpha-D-glucopyranoside substrate by spectrophotometry
Method in brief: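 Crude enzyme was the centrifuged supernatant of sonicated rat intestinal acetone powder in normal saline (100:1 w/v). Samples from 5 mg/mL DMSO stocks were preincubated with enzyme for 5 min in 100 mM phosphate buffer pH 6.8. Then 5 mM p-nitrophenyl-α-D-glucopyranoside solution was added, and p-nitrophenol was read at 405 nm after 5 min. Substrate-free blanks and a DMSO control were included, in triplicate. IC50 was obtained by regression on mean inhibition.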

MCF7 = experiment: Anticancer activity against human MCF7 cells after 24 hrs by MTT assay; assay type: functional, cell-based; conditions: MCF7, 24 h
Method in brief: (§1)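 Cells were seeded at 1 × 10^6 to 1 × 10^5 cells/well in FBS-rich medium with antibiotics, and compounds were added after 24 h. MTT (5 mg/ml stock in PBS pH 7.4) was then added, with 4 h in the dark in an incubator. Dye was removed (except for suspension K562), formazan was dissolved in DMSO with 10 min shaking, and A570 was read. Percent cytotoxicity was calculated relative to untreated control absorbance.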

[2] = Anticancer activity against human MDA-MB cells after 24 hrs by MTT assay; assay type: functional, cell-based
HeLa = experiment: Anticancer activity against human HeLa cells after 24 hrs by MTT assay; assay type: functional, cell-based; method in brief: as §1
HEK293 = experiment: Cytotoxic activity against HEK293 cells after 24 hrs by MTT assay; assay type: cell-based; conditions: Homo sapiens, HEK293, 24 h; method in brief: as §1
A498 = experiment: Anticancer activity against human A498 cells after 24 hrs by MTT assay; assay type: functional, cell-based; conditions: A498, 24 h; method in brief: as §1
K562 = experiment: Anticancer activity against human K562 cells after 24 hrs by MTT assay; assay type: functional, cell-based; conditions: K562, 24 h; method in brief: as §1
[3] = Anticancer activity against human SH-SY5Y cells after 24 hrs by MTT assay; assay type: functional, cell-based
WRL68 = experiment: Anticancer activity against human WRL68 cells after 24 hrs by MTT assay; assay type: functional, cell-based; conditions: WRL68, 24 h; method in brief: as §1
NRK = experiment: Cytotoxicty against rat NRK cells after 24 hrs by MTT assay; assay type: cell-based; method in brief: as §1
[4] = Induction of hemolysis in human erythrocytes assessed as mean erythrocyte fragility by measuring level of hemolysis at 50% PBS at 100 ug/mL by spectrophotomtery based erythrocyte osmotic fragility assay; assay type: cell-based
Method in brief: (§2)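 Heparinised human blood was incubated with compound at 37 °C for 60 min, then transferred to hypotonic PBS (0.1–0.85 %). After 30 min equilibration and centrifugation, supernatant A540 was read. Percent lysis is relative to a 100% haemolysis standard, and fragility curves give MEF50 as the haemolysis level at 50% PBS. DMSO 0.5% served as vehicle control.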

[5] = Induction of hemolysis in human erythrocytes assessed as mean erythrocyte fragility by measuring level of hemolysis at 50% PBS at 50 ug/mL by spectrophotomtery based erythrocyte osmotic fragility assay; assay type: cell-based; method in brief: as §2

Row | Compound | IC50 [1] | IC50 (MCF7) | IC50 (HeLa) | IC50 (K562) | IC50 [2] | IC50 (HEK293) | IC50 (A498) | IC50 [3] | IC50 (WRL68) | IC50 (NRK) | Activity [4] | Activity [5]
1 | C=C[C@@]1(C)CC(=O)[C@@]23O[C@@H](C)O[C@H]4CCC(C)(C)[C@H]([C@H](O)[C@H](O)[C@@]2(C)O1)[C@]43C | 4.23 µg/mL (≈ 10.7 µM) | 45.7 µg/mL (≈ 116 µM) | 0.95 µg/mL (≈ 2.41 µM) | 25.4 µg/mL (≈ 64.3 µM) | 24.5 µg/mL (≈ 62.1 µM) | 24.8 µg/mL (≈ 63 µM) | 40.6 µg/mL (≈ 103 µM) | 34.7 µg/mL (≈ 87.9 µM) | 29.7 µg/mL (≈ 75.4 µM) | 48 µg/mL (≈ 122 µM) | 0.69 | 0.85
2 | C=C[C@@]1(C)CC(=O)[C@@]23O[C@@H](c4ccc(Br)cc4)O[C@H]4CCC(C)(C)[C@H]([C@H](O)[C@H](OC(C)=O)[C@@]2(C)O1)[C@]43C | > 100 µg/mL | > 100 µg/mL | 46.2 µg/mL (≈ 79.9 µM) | > 100 µg/mL | > 100 µg/mL | > 100 µg/mL | > 100 µg/mL | > 100 µg/mL | > 100 µg/mL | > 100 µg/mL |  | 
3 | COc1cc([C@@H]2c3cc4c(cc3[C@H](O)[C@H]3COC(=O)[C@H]23)OCO4)cc(OC)c1OC [PODOFILOX] |  |  | 3.14 µg/mL (≈ 7.58 µM) | 0.013 µg/mL (≈ 0.0314 µM) | 0.017 µg/mL (≈ 0.041 µM) | 0.12 µg/mL (≈ 0.29 µM) | 0.034 µg/mL (≈ 0.082 µM) | 1.05 µg/mL (≈ 2.53 µM) |  |  | 0.69 | 
4 | C=C[C@@]1(C)CC(=O)[C@@]23O[C@@H](c4cccs4)O[C@H]4CCC(C)(C)[C@H]([C@H](O)[C@H](OC(C)=O)[C@@]2(C)O1)[C@]43C | > 100 µg/mL | > 100 µg/mL | 42 µg/mL (≈ 83.2 µM) | > 100 µg/mL | > 100 µg/mL | 40.1 µg/mL (≈ 79.6 µM) | > 100 µg/mL | > 100 µg/mL | > 100 µg/mL | > 100 µg/mL |  | 
5 | C=C[C@@]1(C)CC(=O)[C@@]23O[C@@H](c4ccccc4)O[C@H]4CCC(C)(C)[C@H]([C@H](OC(C)=O)[C@H](O)[C@@]2(C)O1)[C@]43C | 4.14 µg/mL (≈ 8.3 µM) | 1.15 µg/mL (≈ 2.31 µM) | 9.22 µg/mL (≈ 18.5 µM) | 1.26 µg/mL (≈ 2.53 µM) | 1.28 µg/mL (≈ 2.57 µM) | 14.3 µg/mL (≈ 28.7 µM) | 16.7 µg/mL (≈ 33.5 µM) | 16.6 µg/mL (≈ 33.3 µM) | 16.6 µg/mL (≈ 33.3 µM) | 20.1 µg/mL (≈ 40.4 µM) | 0.57 | 0.53
6 | C=C[C@@]1(C)CC(=O)[C@@]23O[C@@H](c4ccccc4)O[C@H]4CCC(C)(C)[C@H]([C@H](O)[C@H](O)[C@@]2(C)O1)[C@]43C | > 100 µg/mL | > 100 µg/mL | 3.89 µg/mL (≈ 8.52 µM) | 1.26 µg/mL (≈ 2.77 µM) | 20.8 µg/mL (≈ 45.4 µM) | 1.17 µg/mL (≈ 2.56 µM) | 20.4 µg/mL (≈ 44.8 µM) | 21.6 µg/mL (≈ 47.2 µM) | 9.79 µg/mL (≈ 21.4 µM) | 23.7 µg/mL (≈ 51.9 µM) | 0.69 | 0.67
7 | COc1cc(/C=C/C(=O)CC(=O)/C=C/c2ccc(O)c(OC)c2)ccc1O [CURCUMIN] |  |  |  |  |  |  |  |  |  |  | 0.53 | 
8 | C=C[C@@]1(C)CC(=O)[C@@]23O[C@@H](C)O[C@H]4CCC(C)(C)[C@H]([C@H](O)[C@H](OC(C)=O)[C@@]2(C)O1)[C@]43C | 5.87 µg/mL (≈ 13.4 µM) | > 100 µg/mL | > 100 µg/mL | > 100 µg/mL | > 100 µg/mL | > 100 µg/mL | > 100 µg/mL | > 100 µg/mL | > 100 µg/mL | > 100 µg/mL |  | 
9 | C=C[C@@]1(C)CC(=O)[C@@]23O[C@@H](c4ccc([N+](=O)[O-])cc4)O[C@H]4CCC(C)(C)[C@H]([C@H](O)[C@H](OC(C)=O)[C@@]2(C)O1)[C@]43C | 0.76 µg/mL (≈ 1.4 µM) | > 100 µg/mL | > 100 µg/mL | > 100 µg/mL | > 100 µg/mL | > 100 µg/mL | > 100 µg/mL | > 100 µg/mL | > 100 µg/mL | > 100 µg/mL |  | 
10 | C=C[C@@]1(C)CC(=O)[C@@]23O[C@@H](/C=C/c4ccccc4)O[C@H]4CCC(C)(C)[C@H]([C@H](O)[C@H](OC(C)=O)[C@@]2(C)O1)[C@]43C | 0.74 µg/mL (≈ 1.41 µM) | > 100 µg/mL | > 100 µg/mL | > 100 µg/mL | > 100 µg/mL | 38.5 µg/mL (≈ 73.5 µM) | > 100 µg/mL | > 100 µg/mL | > 100 µg/mL | > 100 µg/mL |  | 

Now from value to compound, other results behind:

Row | IC50 [1] | IC50 (MCF7) | IC50 (HeLa) | IC50 (K562) | Compound | IC50 [2] | IC50 (HEK293) | IC50 (A498) | IC50 [3] | IC50 (WRL68) | IC50 (NRK) | Activity [4] | Activity [5]
11 | 0.45 µg/mL (≈ 0.697 µM) |  |  |  | C[C@H]1O[C@H](O[C@H]2[C@H](O)[C@@H](O)[C@@H](O[C@H]3[C@H](O)[C@@H](O)C(O)O[C@@H]3CO)O[C@@H]2CO)[C@H](O)[C@@H](O)[C@@H]1N[C@H]1C=C(CO)[C@@H](O)[C@H](O)[C@H]1O (stereo partly specified) [ACARBOSE] |  |  |  |  |  |  |  | 
12 |  |  |  | 0.018 µg/mL (≈ 0.0211 µM) | CC(=O)O[C@H]1C(=O)[C@@]2(C)[C@H]([C@H](OC(=O)c3ccccc3)[C@]3(O)C[C@H](OC(=O)[C@H](O)[C@@H](NC(=O)c4ccccc4)c4ccccc4)C(C)=C1C3(C)C)[C@]1(OC(C)=O)CO[C@@H]1C[C@@H]2O [PACLITAXEL] | 0.026 µg/mL (≈ 0.0304 µM) | 0.008 µg/mL (≈ 0.00937 µM) | 7.53 µg/mL (≈ 8.82 µM) | 7.3 µg/mL (≈ 8.55 µM) | 0.004 µg/mL (≈ 0.00468 µM) |  |  | 
13 | 2.81 µg/mL (≈ 5.64 µM) | > 100 µg/mL | > 100 µg/mL | > 100 µg/mL | C=C[C@@]1(C)CC(=O)[C@@]23O[C@@H](c4ccccc4)O[C@H]4CCC(C)(C)[C@H]([C@H](O)[C@H](OC(C)=O)[C@@]2(C)O1)[C@]43C | > 100 µg/mL | > 100 µg/mL | > 100 µg/mL | > 100 µg/mL | > 100 µg/mL | > 100 µg/mL |  | 
14 | 4.96 µg/mL (≈ 10.2 µM) | > 100 µg/mL | > 100 µg/mL | > 100 µg/mL | C=C[C@@]1(C)CC(=O)[C@@]23O[C@@H](c4ccco4)O[C@H]4CCC(C)(C)[C@H]([C@H](O)[C@H](OC(C)=O)[C@@]2(C)O1)[C@]43C | > 100 µg/mL | > 100 µg/mL | > 100 µg/mL | > 100 µg/mL | > 100 µg/mL | > 100 µg/mL |  | 
15 | 6.4 µg/mL (≈ 14.7 µM) | 39.2 µg/mL (≈ 89.9 µM) | 17.4 µg/mL (≈ 39.9 µM) | > 100 µg/mL | C=C[C@@]1(C)CC(=O)[C@@]23O[C@@H](C)O[C@H]4CCC(C)(C)[C@H]([C@H](OC(C)=O)[C@H](O)[C@@]2(C)O1)[C@]43C | > 100 µg/mL | > 100 µg/mL | 41.6 µg/mL (≈ 95.3 µM) | > 100 µg/mL | > 100 µg/mL | > 100 µg/mL |  | 

— ChEMBL document CHEMBL3352073, “Synthesis of cyclic 1,9-acetal derivatives of forskolin and their bioactivity evaluation” (Eur J Med Chem, 2014)
